According to ChEMBL document CHEMBL4049410, “Novel benzimidazolyl tetrahydroprotoberberines: Design, synthesis, antimicrobial evaluation and multi-targeting exploration” (2017):
In brackets after ≈: the same amount, converted by molar mass.

Tests used:
Bacillus subtilis = assay: Antibacterial activity against Bacillus subtilis after 24 hrs by two-fold serial dilution assay; assay type: functional; conditions: Bacillus subtilis, 24 h; read-out: MIC
Procedure, shortened: (§1)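 Twofold serial broth dilution following NCCLS guidance, with Chloromycin, Norfloxacin and Fluconazole as positive controls. MIC in μM is the lowest concentration giving complete inhibition of visible bacterial or fungal growth.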

Candida albicans = assay: Antifungal activity against Candida albicans ATCC 76615 after 24 hrs by two-fold serial dilution assay; assay type: functional; conditions: Candida albicans, ATCC 76615, 24 h; read-out: MIC; procedure, shortened: as §1
Escherichia coli [1] = assay: Antibacterial activity against Escherichia coli JM109 after 24 hrs by two-fold serial dilution assay; assay type: functional; conditions: Escherichia coli, JM109, 24 h; read-out: MIC; procedure, shortened: as §1
Staphylococcus aureus [2] = assay: Antibacterial activity against methicillin-resistant Staphylococcus aureus N315 after 24 hrs by two-fold serial dilution assay; assay type: functional; conditions: Staphylococcus aureus, N315, 24 h; read-out: MIC
Micrococcus luteus = assay: Antibacterial activity against Micrococcus luteus ATCC 4698 after 24 hrs by two-fold serial dilution assay; assay type: functional, NCTC 2665; conditions: Micrococcus luteus, NCTC 2665, 24 h; read-out: MIC; procedure, shortened: as §1
Saccharomyces cerevisiae = assay: Antifungal activity against Saccharomyces cerevisiae after 24 hrs by two-fold serial dilution assay; assay type: functional; conditions: Saccharomyces cerevisiae, 24 h; read-out: MIC; procedure, shortened: as §1
Salmonella typhi = assay: Antibacterial activity against Bacillus typhi after 24 hrs by two-fold serial dilution assay; assay type: functional, Salmonella enterica subsp. enterica serovar Typhi; conditions: Salmonella enterica, 24 h; read-out: MIC
Cyberlindnera jadinii = assay: Antifungal activity against Candida utilis after 24 hrs by two-fold serial dilution assay; assay type: functional; conditions: Williopsis jadinii, 24 h; read-out: MIC; procedure, shortened: as §1
Pichia norvegensis = assay: Antifungal activity against Candida mycoderma after 24 hrs by two-fold serial dilution assay; assay type: functional; conditions: Pichia norvegensis, 24 h; read-out: MIC; procedure, shortened: as §1
Staphylococcus aureus [3] = assay: Antibacterial activity against Staphylococcus aureus ATCC 25923 after 24 hrs by two-fold serial dilution assay; assay type: functional; conditions: Staphylococcus aureus, ATCC 25923, 24 h; read-out: MIC; procedure, shortened: as §1
Pseudomonas aeruginosa = assay: Antibacterial activity against Pseudomonas aeruginosa after 24 hrs by two-fold serial dilution assay; assay type: functional; conditions: Pseudomonas aeruginosa, 24 h; read-out: MIC; procedure, shortened: as §1
Escherichia coli [4] = assay: Antibacterial activity against Escherichia coli DH52 after 24 hrs by two-fold serial dilution assay; assay type: functional; conditions: Escherichia coli, DH52, 24 h; read-out: MIC; procedure, shortened: as §1
Aspergillus flavus = assay: Antifungal activity against Aspergillus flavus after 24 hrs by two-fold serial dilution assay; assay type: functional; conditions: Aspergillus flavus, 24 h; read-out: MIC; procedure, shortened: as §1
Shigella dysenteriae = assay: Antibacterial activity against Shigella dysenteriae after 24 hrs by two-fold serial dilution assay; assay type: functional; conditions: Shigella dysenteriae, 24 h; read-out: MIC
Proteus vulgaris = assay: Antibacterial activity against Bacillus proteus ATCC 13315 after 24 hrs by two-fold serial dilution assay; assay type: functional; conditions: Proteus vulgaris, ATCC 13315, 24 h; read-out: MIC; procedure, shortened: as §1

Row | Compound | MIC (Bacillus subtilis) [µM] | MIC (Candida albicans) [µM] | MIC (Escherichia coli [1]) [µM] | MIC (Staphylococcus aureus [2]) [µM] | MIC (Micrococcus luteus) [µM] | MIC (Saccharomyces cerevisiae) [µM] | MIC (Salmonella typhi) [µM] | MIC (Cyberlindnera jadinii) [µM] | MIC (Pichia norvegensis) [µM] | MIC (Staphylococcus aureus [3]) [µM] | MIC (Pseudomonas aeruginosa) [µM] | MIC (Escherichia coli [4]) [µM] | MIC (Aspergillus flavus) [µM] | MIC (Shigella dysenteriae) [µM] | MIC (Proteus vulgaris) [µM]
1 | COc1ccc(Cn2c(-c3cc(OC)c(O)c4c3CC3c5cc6c(cc5CCN3C4)OCO6)nc3ccccc32)cc1 (stereo not given) | 19 (≈ 10.7 µg/mL) | 38 (≈ 21.3 µg/mL) | 38 (≈ 21.3 µg/mL) | 57 (≈ 32 µg/mL) | 57 (≈ 32 µg/mL) | 38 (≈ 21.3 µg/mL) | 47.5 (≈ 26.7 µg/mL) | 57 (≈ 32 µg/mL) | 57 (≈ 32 µg/mL) | 47.5 (≈ 26.7 µg/mL) | 38 (≈ 21.3 µg/mL) | 95 (≈ 53.4 µg/mL) | 23.8 (≈ 13.4 µg/mL) | 57 (≈ 32 µg/mL) | 47.5 (≈ 26.7 µg/mL)
2 | COc1cc(-c2nc3ccccc3n2Cc2ccc(Cl)cc2Cl)c2c(c1O)CN1CCc3cc4c(cc3C1C2)OCO4 (stereo not given) | 11.1 (≈ 6.67 µg/mL) | 22.2 (≈ 13.3 µg/mL) | 35.5 (≈ 21.3 µg/mL) | 53.3 (≈ 32 µg/mL) | 44.4 (≈ 26.7 µg/mL) | 26.6 (≈ 16 µg/mL) | 22.2 (≈ 13.3 µg/mL) | 22.2 (≈ 13.3 µg/mL) | 13.3 (≈ 7.99 µg/mL) | 22.2 (≈ 13.3 µg/mL) | 88.8 (≈ 53.3 µg/mL) | 107 (≈ 64 µg/mL) | 71.1 (≈ 42.7 µg/mL) | 71.1 (≈ 42.7 µg/mL) | 17.7 (≈ 10.6 µg/mL)
3 | CCn1cc(C(=O)O)c(=O)c2cc(F)c(N3CCNCC3)cc21 [NORFLOXACIN] | 3.1 (≈ 0.99 µg/mL) | – | 50.1 (≈ 16 µg/mL) | 25.1 (≈ 8.02 µg/mL) | 4.2 (≈ 1.34 µg/mL) | – | 10.4 (≈ 3.32 µg/mL) | – | – | 1.1 (≈ 0.351 µg/mL) | 41.8 (≈ 13.3 µg/mL) | 50.1 (≈ 16 µg/mL) | – | 5.3 (≈ 1.69 µg/mL) | 12.5 (≈ 3.99 µg/mL)
4 | O=C(N[C@H](CO)[C@H](O)c1ccc([N+](=O)[O-])cc1)C(Cl)Cl [CHLORAMPHENICOL] | 82.5 (≈ 26.7 µg/mL) | – | 82.5 (≈ 26.7 µg/mL) | 41.3 (≈ 13.3 µg/mL) | 20.7 (≈ 6.69 µg/mL) | – | 82.5 (≈ 26.7 µg/mL) | – | – | 41.3 (≈ 13.3 µg/mL) | 99 (≈ 32 µg/mL) | 66 (≈ 21.3 µg/mL) | – | 99 (≈ 32 µg/mL) | 99 (≈ 32 µg/mL)
5 | COc1cc(-c2nc3ccccc3n2Cc2cccc(Cl)c2)c2c(c1O)CN1CCc3cc4c(cc3C1C2)OCO4 (stereo not given) | 47.1 (≈ 26.7 µg/mL) | 37.7 (≈ 21.3 µg/mL) | 4.7 (≈ 2.66 µg/mL) | 56.5 (≈ 32 µg/mL) | 28.3 (≈ 16 µg/mL) | 47.1 (≈ 26.7 µg/mL) | 4.7 (≈ 2.66 µg/mL) | 9.4 (≈ 5.32 µg/mL) | 18.9 (≈ 10.7 µg/mL) | 23.6 (≈ 13.4 µg/mL) | 28.3 (≈ 16 µg/mL) | 75.4 (≈ 42.7 µg/mL) | 18.9 (≈ 10.7 µg/mL) | 23.6 (≈ 13.4 µg/mL) | 47.1 (≈ 26.7 µg/mL)
6 | COc1cc(C=O)c2c(c1O)CN1CCc3cc4c(cc3C1C2)OCO4 (stereo not given) | 483 (≈ 171 µg/mL) | 151 (≈ 53.3 µg/mL) | 242 (≈ 85.3 µg/mL) | 302 (≈ 107 µg/mL) | 302 (≈ 107 µg/mL) | 362 (≈ 128 µg/mL) | 302 (≈ 107 µg/mL) | 302 (≈ 107 µg/mL) | 242 (≈ 85.3 µg/mL) | 724 (≈ 256 µg/mL) | 302 (≈ 107 µg/mL) | 242 (≈ 85.3 µg/mL) | 151 (≈ 53.3 µg/mL) | 121 (≈ 42.7 µg/mL) | 483 (≈ 171 µg/mL)
7 | CCn1c(-c2cc(OC)c(O)c3c2CC2c4cc5c(cc4CCN2C3)OCO5)nc2ccccc21 (stereo not given) | 34.1 (≈ 16 µg/mL) | 17 (≈ 7.98 µg/mL) | 28.4 (≈ 13.3 µg/mL) | 14.2 (≈ 6.67 µg/mL) | 28.4 (≈ 13.3 µg/mL) | 22.7 (≈ 10.7 µg/mL) | 14.2 (≈ 6.67 µg/mL) | 34.1 (≈ 16 µg/mL) | 56.8 (≈ 26.7 µg/mL) | 28.4 (≈ 13.3 µg/mL) | 68.2 (≈ 32 µg/mL) | 136 (≈ 64 µg/mL) | 56.8 (≈ 26.7 µg/mL) | 136 (≈ 64 µg/mL) | 56.8 (≈ 26.7 µg/mL)
8 | COc1cc(-c2nc3ccccc3[nH]2)c2c(c1O)CN1CCc3cc4c(cc3C1C2)OCO4 (stereo not given) | 48.3 (≈ 21.3 µg/mL) | 483 (≈ 213 µg/mL) | 60.4 (≈ 26.7 µg/mL) | 121 (≈ 53.3 µg/mL) | 242 (≈ 107 µg/mL) | 48.3 (≈ 21.3 µg/mL) | 48.3 (≈ 21.3 µg/mL) | 242 (≈ 107 µg/mL) | 60.4 (≈ 26.7 µg/mL) | 580 (≈ 256 µg/mL) | 145 (≈ 64 µg/mL) | 96.7 (≈ 42.7 µg/mL) | 72.5 (≈ 32 µg/mL) | 96.7 (≈ 42.7 µg/mL) | 242 (≈ 107 µg/mL)
9 | CCCn1c(-c2cc(OC)c(O)c3c2CC2c4cc5c(cc4CCN2C3)OCO5)nc2ccccc21 (stereo not given) | 110 (≈ 53.3 µg/mL) | 22.1 (≈ 10.7 µg/mL) | 110 (≈ 53.3 µg/mL) | 55.2 (≈ 26.7 µg/mL) | 110 (≈ 53.3 µg/mL) | 132 (≈ 64 µg/mL) | 27.6 (≈ 13.3 µg/mL) | 27.6 (≈ 13.3 µg/mL) | 13.8 (≈ 6.67 µg/mL) | 44.1 (≈ 21.3 µg/mL) | 66.2 (≈ 32 µg/mL) | 110 (≈ 53.3 µg/mL) | 66.2 (≈ 32 µg/mL) | 265 (≈ 128 µg/mL) | 22.1 (≈ 10.7 µg/mL)
